Results collected from several papers.
Protocols differ between the studies behind these lines.
ABL1: Tyrosine-protein kinase ABL1 (ABL1, Homo sapiens, UniProt P00519)

SMILES | target | effect on | mode | method | tested at | quantity | value
C#Cc1n[nH]c2c(-c3cn([C@@H](C)c4ccccc4)c(=O)[nH]c3=O)cc(F)cc12 | ABL1 | enzyme activity | inhibitor | – | 0.1 µM | inhibition | -2.2%
Nc1ncc(-c2nc(N3CCOCC3)nc(N3CCOCC3)n2)c(C(F)F)n1 | Tyrosine-protein kinase ABL1, non-phosphorylated (ABL1, Homo sapiens, UniProt P00519, T315I) | binding | – | competition with immobilised ligand | 10 µM | remaining binding | 89%
Cn1cncc1[C@@](O)(COc1ccc(C#N)cc1-c1ccc(OC(F)(F)F)cc1)c1ccc(C#N)cc1 | Tyrosine-protein kinase ABL1, non-phosphorylated (ABL1, Homo sapiens, UniProt P00519, Q252H) | cell-free assay | – | competition with immobilised ligand | 1 µM | remaining binding | 76%
Cc1ncc(C)n2nc(/C=C/c3nc(N4CCCC4)cc(N4CCOCC4)n3)nc12 | ABL1 | enzyme activity | inhibitor | – | 10 µM | inhibition | 14%
CC(C)(C)c1cc(C=C(C#N)C#N)cc(Br)c1O | ABL1 | enzyme activity | inhibitor | – | 0.5 µM | remaining activity | 59.8%
Cn1cc(-c2cccc(N3CCc4c(sc5c4CC(C)(C)C5)C3=O)c2CO)cc(Nc2ccncn2)c1=O | ABL1 | enzyme activity | inhibitor | – | 1 µM | inhibition | -1%
Cc1nn(C)cc1-c1nc2c(N3CCN(Cc4ccc(Cl)cc4)CC3)c(Cl)cnc2[nH]1 | Tyrosine-protein kinase ABL1, phosphorylated (ABL1, Homo sapiens, UniProt P00519, Q252H) | binding | – | competition with immobilised ligand | 1 µM | remaining binding | 84%
N#CC1(c2ccccn2)CCN(Cc2cc(C(=O)O)c(=O)n3ccccc23)CC1 | Tyrosine-protein kinase ABL1, phosphorylated (ABL1, Homo sapiens, UniProt P00519, H396P) | cell-free assay | – | competition with immobilised ligand | 1 µM | remaining binding | 91%
Cn1cc(-c2cc(F)cc(N3CCn4c(cc5c4CCCC5)C3=O)c2CO)cc(Nc2ccc(N3CCN(C4COC4)CC3)cn2)c1=O | Tyrosine-protein kinase ABL1 (ABL1, Homo sapiens, UniProt P00519, Y253F) | enzyme activity | inhibitor | – | 0.1 µM | inhibition | 3%
C#Cc1n[nH]c2c(-c3cn([C@@H](C)c4ccccn4)c(=O)[nH]c3=O)cc(F)cc12 | ABL1 | enzyme activity | inhibitor | – | 0.1 µM | inhibition | -3.6%
